The whole screen tested about 2,100 compounds, of which about 75 (4%) were called active. The sample holds actives, similar compounds and a random draw of the others, so the mix is not that of the screen.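 Rule for the calls: active = calcium fluorescence trace judged by eye to show a response, as agonist, enhancer of the glutamate response, or inhibitor; inactive = trace judged by eye to show no response.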

Metabotropic glutamate receptor 8 (Rattus norvegicus), sequence (P70579 whole entry, looked up): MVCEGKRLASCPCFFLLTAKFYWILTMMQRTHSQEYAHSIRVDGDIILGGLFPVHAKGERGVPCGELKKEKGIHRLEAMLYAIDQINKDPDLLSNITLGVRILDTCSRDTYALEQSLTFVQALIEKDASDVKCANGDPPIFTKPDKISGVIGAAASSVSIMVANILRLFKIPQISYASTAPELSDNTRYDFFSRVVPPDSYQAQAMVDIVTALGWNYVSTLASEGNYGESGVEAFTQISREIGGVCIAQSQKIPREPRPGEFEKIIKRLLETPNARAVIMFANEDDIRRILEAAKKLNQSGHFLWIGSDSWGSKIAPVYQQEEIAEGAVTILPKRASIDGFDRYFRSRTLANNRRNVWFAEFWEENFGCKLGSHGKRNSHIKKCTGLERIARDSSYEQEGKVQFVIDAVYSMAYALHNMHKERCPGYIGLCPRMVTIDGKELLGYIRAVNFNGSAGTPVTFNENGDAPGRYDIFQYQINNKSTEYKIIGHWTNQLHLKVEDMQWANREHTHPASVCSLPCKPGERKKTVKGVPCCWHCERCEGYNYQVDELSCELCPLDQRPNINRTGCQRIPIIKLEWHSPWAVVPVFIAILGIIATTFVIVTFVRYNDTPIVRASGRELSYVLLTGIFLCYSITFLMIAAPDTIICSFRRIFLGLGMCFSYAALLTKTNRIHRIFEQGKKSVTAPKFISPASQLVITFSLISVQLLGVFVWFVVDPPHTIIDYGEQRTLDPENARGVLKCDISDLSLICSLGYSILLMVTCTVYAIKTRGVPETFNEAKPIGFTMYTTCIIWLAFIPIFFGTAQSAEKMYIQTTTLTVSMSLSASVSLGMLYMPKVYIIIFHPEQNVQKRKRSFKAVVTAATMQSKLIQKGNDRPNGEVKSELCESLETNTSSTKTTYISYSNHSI

In this assay the target is Metabotropic glutamate receptor 8 (Rattus norvegicus) (UniProt P70579). The experiment in a line: mGlu8-mediated intracellular calcium response modulators – cell-based, HEK293 rmGlu8, Gqi9 chimera, Fluo-4 calcium, counter-screen for GIRK activator project, confirmation (AID 623869). The following applies: HEK293 rmGlu8/Gqi9 calcium flux, Fluo-4 fluorescence; glutamate at EC20 added after compound. The method, boiled down: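 system = HEK-293 cells stably expressing rat mGlu8, plus transient chimeric Gqi9 | measured by = Fluo-4 calcium fluorescence, 1 Hz | timing = compound pre-exposure 4 min, post-glutamate read 2 min | measure = F/F0 fluorescence traces judged visually for each well | medium = HEPES-buffered HBSS at pH 7.4 | doses = single compound addition from 20 µM solution, 0.2% DMSO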
In the case of `CSc1ccccc1NC(=O)Nc1ccc(Cl)cc1`, the outcome is “inactive; 0”.
For the compound `O=C(NC(=S)N1CCCc2ccccc21)c1ccc(Cl)cc1`, the outcome is “inactive; 0”.
`CCCN(CCC)C(=S)NC(=O)c1ccc(Cl)cc1Cl`: the outcome was “inactive; 0”.
In the case of `CC1=NCCN1S(=O)(=O)c1cc(Cl)ccc1Cl` it was “inactive; 0”; in that of `Cc1ccccc1C(=O)NNC(=O)C(=O)Nc1cccc(Cl)c1C`, “inactive; 0”; in that of `COc1ccc(C)cc1NC(=O)C(=O)NNC(=O)c1ccco1`, “inactive; 0”.
For `Cc1cccc(C(=O)CC(=O)c2cc(Cl)ccc2O)c1`, the outcome was “inactive; 0”.
In the case of `CC(Oc1ccc2ccccc2c1)C(=O)NNC(=S)NC(=O)c1ccco1` (configuration not stated) it was “inactive; 4”; in that of `Cc1cc(NC(=O)CSc2nc3ccccc3c(=O)n2Cc2ccccc2)no1`, “inactive; 0”.
With `O=C(C1CCN(S(=O)(=O)c2cccc3cccnc23)CC1)N1CC=C(c2ccccc2)CC1` the entry was “inactive; 0”; with `COc1cc(/C=C2\SC(=S)NC2=O)ccc1OS(=O)(=O)c1ccccc1`, “active; 2”.
Take `COc1ccc(NC(=O)C(=O)NNC(=O)c2cccs2)cc1`: the outcome is “inactive; 0”.
In the case of `COC(=O)c1sc(NC(=S)NC(=O)c2ccccc2Cl)nc1C` it was “inactive; 0”.
With `CCOc1ccc(-c2nc(-c3ccncc3)no2)cc1OCC` the entry was “inactive; 0”; with `Cc1ccccc1C(=O)NNC(=S)NC(=O)COc1ccccc1`, “active; 1”.
In the case of `O=C(NC(=S)NNC(=O)c1cccs1)c1ccc(Br)o1` it was “active; 1”; in that of `O=C(NC(=S)Nc1ccc(N2CCCCC2)cc1)c1ccco1`, “inactive; 0”; in that of `CCOC(=O)c1ccccc1NC(=O)CSc1nnc(COc2ccccc2C)n1C`, “inactive; 0”.
On to `CCCCN(CCCC)C(=S)NC(=O)c1ccccc1Cl`, for which the outcome was “inactive; 0”.
In the case of `C/C(=N\NC(=O)c1ccccc1O)c1ccc(Br)s1` it was “inactive; 0”; in that of `CCCn1c(=O)c2ccccc2n2c(SCc3nc4ccccc4s3)nnc12`, “inactive; 0”.
In the case of `Cc1cccc(NC(=S)N/C(=N/S(=O)(=O)c2ccccc2)c2ccccc2)c1` it was “inactive; 0”; in that of `CCCCNC(=S)NC(=O)c1ccc([N+](=O)[O-])cc1`, “inactive; 0”.
Turning to `C=CCN(CC=C)C(=S)NC(=O)/C=C/c1ccc(C)cc1`, the outcome was “inactive; 0”.
Take `O=C(NNC(=O)c1cccs1)Nc1cccc(Cl)c1`: the outcome was “inactive; 0”.
In the case of `Cc1cc(NC(=O)Nc2ccccc2)n(-c2ccccc2)n1` it was “inactive; 0”; in that of `CCOc1ccc(-c2nnc(NC(=O)c3ccc(OCC(C)C)c(OC)c3)o2)cc1`, “inactive; 0”; in that of `O=C(N/N=C\c1ccc(Cl)s1)c1cccs1`, “inactive; 0”.
With `Cc1ccc(C(=O)N/N=C(/CC(=O)c2cccs2)C(F)(F)F)cc1` the entry was “active; -1”.
In the case of `Cc1ccc(N2C(=S)N=C(Nc3ccccc3C)C23CCOC(C)(C)C3)cc1` (configuration not stated) it was “inactive; 0”; in that of `O=C(NC(=S)NCCc1ccccc1)c1ccco1`, “inactive; 0”.
As for `CCCc1cc(-c2n[nH]c(=S)n2C(C)c2ccccc2)cs1` (configuration not stated), the outcome is “inactive; 0”.
In the case of `O=C(NC(Nc1nc2ccc([N+](=O)[O-])cc2s1)(C(F)(F)F)C(F)(F)F)c1ccccc1Cl` it was “active; -1”.
In the case of `O=C1NC(=O)/C(=C\c2ccccc2Oc2ccc(F)c(F)c2)S1` it was “inactive; 0”; in that of `Cc1cccc(NC(=S)NNC(=O)c2csc3c2CCCC3)c1`, “inactive; 0”.
In the case of `Cc1ccc(C(=O)NNc2nc3ccccc3nc2C(F)(F)F)cc1` it was “inactive; 0”.
On to `CCOC(=O)C1=C(C)Nc2nnnn2C1c1ccccc1Cl` (configuration not stated), for which the outcome was “inactive; 0”.
With `CCn1c(=O)c(C(=O)NCCCO)c(O)c2ccccc21` the entry was “active; 2”; with `O=C1NC(=S)S/C1=C\c1ccc(SCc2ccccc2)o1`, “inactive; 0”.
With `CCCN(CCC)C(=S)NC(=O)c1ccc(-c2ccccc2)cc1` the entry was “inactive; 0”; with `C/C(=N/NC(=O)c1cc(Cl)ccc1O)C12CC3CC(CC(C3)C1)C2`, “active; 1”.
With `CCCOC(=S)NC(=O)c1sc2ccccc2c1Cl` the entry was “inactive; 0”.
For `O=C1CC(C(F)(F)C(F)(F)C(F)(F)F)=Nc2ccccc2N1`, the outcome is “inactive; 0”.
With `O=C(NC(=S)Nc1nc2c(s1)CCCC2)c1ccccc1` the entry was “inactive; 0”; with `CCCN(CCC)CCCNC(=O)c1cc2c(=O)n(C)c3ccccc3c2n1C`, “inactive; 0”.
As for `COC(=O)c1c(NS(=O)(=O)c2cccs2)sc2c1CCCC2`, the outcome is “inactive; 0”.
Turning to `O=C(N/C(=N\O)c1ccccc1)Nc1ccc(Cl)cc1`, the outcome is “active; 2”.

The record behind these values is PubChem BioAssay AID623869 (Vanderbilt High Throughput Screening Facility, 2012).
